GASC1 inh – inhibitors of human demethylase GASC-1 KDM4C | Q9H3R0 | GST-KDM4C 2-372, H3K9me3 peptide, LANCE TR-FRET | inhibition, % at 12.5 µM | 96,000 compounds, 0.15% hits;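 active means mean replicate inhibition above about 25%, with at least 55% of replicates also reaching it, limit read from the data, passing the limit was not always enough; inconclusive means only one of those two conditions met; inactive means neither condition met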
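Test system – GST-tagged GASC-1 (JMJD2C) catalytic fragment, aa 2-372 · Medium – HEPES buffer, pH 7.5, plus ascorbate · Reagent – H3K9me3 peptide with Fe(II)/2OG · Compound – one test concentration per compound · Timing – 30 min reaction, 60 min detection, RT · Technique – TR-FRET with Eu antibody and ULight streptavidin, EDTA stop · Read-out basis – inhibition from TR-FRET ratio decrease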
IDH1 R132H inh – inhibitors of human IDH1 R132H; O75874; IDH1 R132H reductase, diaphorase/resazurin fluorescence, 60 min; inhibition, % at 10 µM; 70,000 compounds, 0.18% hits; AID 624101; in the data active means inhibition above about 34%; inconclusive means no clear call, values can overlap the other calls; inactive means below about 11%;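 further: 0% = DMSO and 100% = no enzyme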
Target sequence (O75874 whole entry R132H): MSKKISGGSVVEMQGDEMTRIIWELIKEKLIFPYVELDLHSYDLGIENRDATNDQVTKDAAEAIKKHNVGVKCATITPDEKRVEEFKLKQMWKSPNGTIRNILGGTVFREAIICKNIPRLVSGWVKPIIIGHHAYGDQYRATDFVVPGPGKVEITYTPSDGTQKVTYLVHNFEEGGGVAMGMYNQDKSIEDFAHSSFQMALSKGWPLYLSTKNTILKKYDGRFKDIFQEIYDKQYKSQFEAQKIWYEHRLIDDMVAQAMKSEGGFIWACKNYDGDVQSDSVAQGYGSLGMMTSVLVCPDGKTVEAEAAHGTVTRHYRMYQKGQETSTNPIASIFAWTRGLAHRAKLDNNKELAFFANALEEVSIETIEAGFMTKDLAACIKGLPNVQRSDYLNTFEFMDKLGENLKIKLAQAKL
T cruzi growth-1 – inhibitors of T. cruzi proliferation; 77,000 compounds, 5.9% hits; T. cruzi beta-gal in NIH3T3, GalScreen luminescence, 90 h; inhibition, % at 8.34 µM;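 active means mean inhibition above about 93%, with at least 55% of replicates each passing it, limit read from the data, passing the limit was not always enough; inconclusive means only one of those two conditions holds; inactive means neither condition holds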
T cruzi growth-2 – Trypanosoma cruzi proliferation inhibition; shares compounds with T cruzi growth-1; 5,600 compounds, 72% hits; T. cruzi beta-gal in NIH3T3, GalScreen luminescence, 90 h; AID 651739; inhibition, % at 8.35 µM;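 active means mean replicate inhibition above about 95% and at least 55% of replicates individually reaching it, limit read from the data; inconclusive means only one of the two criteria is met; inactive means neither criterion is met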
T cruzi growth-3 – inhibitors of T. cruzi proliferation. T. cruzi beta-gal in NIH3T3, GalScreen luminescence, 90 h. inhibition, % at 2.09 µM. shares compounds with T cruzi growth-1. AID 651740. 5,600 compounds, 21% hits;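 active means mean inhibition above about 95%, with at least 55% of replicates also reaching it, limit read from the data; inconclusive means meets just one of the two conditions; inactive means meets neither condition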;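 further: plate controls were neutral control median for no effect and positive control median for full effect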
3T3 cytotox – cytotoxicity in mouse NIH/3T3 fibroblasts. 5,600 compounds, 14% hits. shares compounds with T cruzi growth-1. AID 651742. cytotoxicity (signal decrease), % at 8.35 µM. NIH/3T3 viability, CellTiter-Glo ATP luminescence, 90 h;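 active means mean signal decrease across replicates above about 35% based on untreated-well scatter, with enough replicates individually passing, limit read from the data; inconclusive means no rule stated though some were filed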;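 further: 0% = median of neutral control wells and 100% = median of positive control wells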
NIH3T3 tox 2 – NIH/3T3 (mouse) viability loss; shares compounds with T cruzi growth-1; 5,600 compounds, 56% hits; inhibition, % at 24.9 µM; NIH/3T3 viability, CellTiter-Glo ATP luminescence, 90 h;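 active means mean loss of cell viability signal at or above a set limit, and enough replicates individually reaching it; inconclusive means meets only the mean limit or only the replicate share; inactive means meets neither condition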;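 further: 0% = median of neutral control wells and 100% = median of positive control wells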
Numbers without * were called inactive; ? = inconclusive; nt = no result shown. The full list was thinned out, with hits kept by preference.

SMILES | GASC1 inh | IDH1 R132H inh | T cruzi growth-1 | T cruzi growth-2 | T cruzi growth-3 | 3T3 cytotox | NIH3T3 tox 2
C[C@H](CO)N1C[C@H](C)[C@@H](CN(C)C(=O)Cc2ccncc2)Oc2cc(C#Cc3ccccc3F)ccc2S1(=O)=O | -1.1 | nt | nt | nt | nt | nt | nt
CCS(=O)(=O)N1CCCCN2[C@H](CO)[C@@H](c3ccc(C#Cc4ccccc4OC)cc3)[C@H]2C1 | -1.5 | nt | 121.7* | 100.5* | 50.6 | 45.4* | 85.3*
CCCNC(=O)C[C@@H]1CC[C@@H]2[C@H](COc3ccc(NC(=O)c4ccc(OC)cc4)cc3C(=O)N2C)O1 | 2.2 | nt | 15.2 | nt | nt | nt | nt
Cc1noc(C)c1NC(=O)NCC[C@H]1CC[C@H](NC(=O)c2ccc(F)cc2)[C@@H](CO)O1 | 0.0 | 0.7 | -82.7 | nt | nt | nt | nt
COc1ccccc1CNC(=O)C[C@H]1C[C@H]2c3cc(NC(=O)NC4CCCC4)ccc3O[C@H]2[C@H](CO)O1 | 0.7 | 1.7 | 109.4* | 107.7* | 28.1 | -4.7 | 9.4
CCS(=O)(=O)N1CCC2(CC1)CN(C(=O)NC(C)C)[C@@H](CO)c1c2c2ccc(OC)cc2n1C | -0.1 | nt | nt | nt | nt | nt | nt
CO[C@@H]1CN(C)C(=O)c2cc(NC(=O)c3cc(C)on3)ccc2OC[C@@H](C)N(S(=O)(=O)c2ccc(F)cc2)C[C@H]1C | nt | -0.1 | nt | nt | nt | nt | nt
COc1ccc(CN(C)C[C@H]2OCCCC[C@H](C)Oc3ccc(NC(=O)C4CCCCC4)cc3C(=O)N([C@H](C)CO)C[C@@H]2C)cc1 | -0.8 | -0.1 | 73.9 | nt | nt | nt | nt
CNC(=O)C[C@@H]1CC[C@H]2[C@@H](COC[C@H](O)CN2C(=O)Nc2ccc3c(c2)OCO3)O1 | 2.9 | nt | nt | nt | nt | nt | nt
C[C@H](CO)N1C[C@H](C)[C@@H](CN(C)Cc2cncnc2)Oc2ncc(C#Cc3ccccn3)cc2C1=O | 2.6 | -2.5 | ? | 102.5* | 45.8 | -1.0 | 8.7
CC(=O)NC[C@@H]1[C@@H](c2ccc(C3=CCCCC3)cc2)[C@@H](CO)N1C(=O)NC(C)C | 1.2 | nt | 56.8 | nt | nt | nt | nt
CCC(=O)N1C[C@H](C)[C@@H](OC)CN(C)C(=O)c2cc(NC(=O)C3CCOCC3)ccc2OC[C@H]1C | 0.2 | -0.1 | nt | nt | nt | nt | nt
CCS(=O)(=O)N1CCCCN2[C@H](CO)[C@H](c3ccc(-c4ccc(C#N)cc4)cc3)[C@H]2C1 | -2.6 | nt | 113.8* | 96.4* | 52.5 | 5.1 | 52.1*
CC=Cc1ccc2n(c1=O)C[C@H]1[C@H](CO)[C@@H](C(=O)NCCC)[C@@H]2N1Cc1ccccc1OC (mixture of isomers) | 11.3 | nt | -5.3 | nt | nt | nt | nt
COc1ccc(NC(=O)Nc2ccc3c(c2)C(=O)N([C@H](C)CO)C[C@H](C)[C@H](CN(C)Cc2ccc(Cl)c(Cl)c2)OCCCC[C@H](C)O3)cc1 | -0.3 | 0.8 | 126.1* | 95.2* | 113.8* | 4.5 | 15.9
C/C=C/c1cnc2c(c1)C(=O)N([C@@H](C)CO)C[C@H](C)[C@H](CN(C)Cc1ccc(F)cc1)O2 | 4.8 | -0.1 | 114.3* | 74.7 | 17.7 | 22.6 | 47.7*
CC(C)NC(=O)Nc1ccc2c(c1)C(=O)N([C@@H](C)CO)C[C@H](C)[C@H](CN(C)C(=O)Nc1ccccc1)OCCCC[C@H](C)O2 | -0.1 | 1.5 | 100.3* | 80.3 | 49.9 | 13.3 | -3.7
COc1cccc(NC(=O)N(C)C[C@@H]2Oc3cc(C#CC4(O)CCCC4)ccc3S(=O)(=O)N([C@@H](C)CO)C[C@H]2C)c1 | 0.8 | nt | nt | nt | nt | nt | nt
COc1ccccc1NC(=O)COc1ccc2c(-c3ccccc3)cc(=O)oc2c1C | nt | -0.8 | nt | nt | nt | nt | nt
C[C@@H]1CN([C@@H](C)CO)S(=O)(=O)c2ccc(-c3ccncc3)cc2O[C@@H]1CN(C)Cc1cccnc1 | nt | nt | 68.4 | nt | nt | nt | nt
COc1ccc(S(=O)(=O)N(C)C[C@@H]2OCCCC[C@@H](C)Oc3ccc(NC(=O)Nc4ccc5c(c4)OCO5)cc3C(=O)N([C@@H](C)CO)C[C@H]2C)cc1 | 1.8 | 1.1 | ? | 107.2* | 70.6 | -5.3 | -4.4
CC(C)CC#Cc1ccc2c(c1)O[C@@H](CN(C)C(=O)Cc1ccncc1)[C@H](C)CN([C@H](C)CO)S2(=O)=O | -1.7 | 0.7 | 73.1 | nt | nt | nt | nt
COc1ccc(C#Cc2cnc3c(c2)C(=O)N([C@@H](C)CO)C[C@@H](C)[C@H](CN(C)C(C)=O)O3)cc1 | 0.1 | -0.5 | 18.9 | nt | nt | nt | nt
